Test results reported in ChEMBL document CHEMBL1147090, “Effect of antibiotics on Staphylococcus aureus producing Panton-Valentine leukocidin” (2007).
≈ marks a conversion by molar mass, not a printed value. Calls of active or inactive are those of the source. No cut-off for these calls is given here.

How the values were obtained:
Staphylococcus aureus [1] = assay: Antibacterial activity against community acquired methicillin-resistant Staphylococcus aureus HT20010734 in CCY medium; format: functional
Method in brief: (§1)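 MIC by CLSI-standard broth microdilution, run both in Mueller-Hinton broth and in casein hydrolysate-yeast extract (CCY) medium. Inoculum 5 × 10^5 CFU/ml.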

Staphylococcus aureus [2] = assay: Decrease in Panton-Valentine leukocidin level in community acquired methicillin-resistant Staphylococcus aureus HT20040332 in CYY medium; format: functional, organism-based
Method in brief: (§2)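 Viable counts by plating diluted broth. Supernatant PVL measured by sandwich ELISA. μg PVL per log10 CFU is expressed as a percentage of the drug-free control. Means ± SD of five (LUG855) or three (clinical isolates) experiments. One-way ANOVA with Dunnett's test.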

Staphylococcus aureus [3] = assay: Antibacterial activity against community acquired methicillin-resistant Staphylococcus aureus HT20040332 in CCY media; format: functional; method in brief: as §1
Staphylococcus aureus [4] = assay: Antibacterial activity against community acquired methicillin-resistant Staphylococcus aureus HT20041010 in Mueller-Hinton medium; format: functional; method in brief: as §1
Staphylococcus aureus [5] = assay: Decrease in Panton-Valentine leukocidin level in community acquired methicillin-resistant Staphylococcus aureus HT20010734 in CYY medium; format: functional, organism-based; method in brief: as §2
Staphylococcus aureus [6] = assay: Antibacterial activity against community acquired methicillin-resistant Staphylococcus aureus HT20010734 in Mueller-Hinton medium; format: functional; method in brief: as §1
Staphylococcus aureus [7] = assay: Antibacterial activity against community acquired methicillin-resistant Staphylococcus aureus HT20030203 in CCY media; format: functional; method in brief: as §1
Staphylococcus aureus [8] = assay: Decrease in Panton-Valentine leukocidin level in community acquired methicillin-resistant Staphylococcus aureus HT20041010 in CYY medium; format: functional, organism-based; method in brief: as §2
Staphylococcus aureus [9] = assay: Decrease in Panton-Valentine leukocidin level in community acquired methicillin-resistant Staphylococcus aureus HT20030203 in CYY medium; format: functional, organism-based; method in brief: as §2
Staphylococcus aureus [10] = assay: Antibacterial activity against Staphylococcus aureus LUG855 in Mueller-Hinton medium; format: functional; method in brief: as §1
Staphylococcus aureus [11] = assay: Antibacterial activity against community acquired methicillin-resistant Staphylococcus aureus HT20030203 in Mueller-Hinton medium; format: functional; method in brief: as §1
Staphylococcus aureus [12] = assay: Antibacterial activity against community acquired methicillin-resistant Staphylococcus aureus HT20040332 in Mueller-Hinton medium; format: functional; method in brief: as §1
Staphylococcus aureus [13] = assay: Decrease in Panton-Valentine leukocidin level in community acquired methicillin-resistant Staphylococcus aureus HT20020488 in CYY medium; format: functional, organism-based; method in brief: as §2
Staphylococcus aureus [14] = assay: Antibacterial activity against community acquired methicillin-resistant Staphylococcus aureus HT20041010 in CCY media; format: functional; method in brief: as §1
Staphylococcus aureus [15] = assay: Decrease in Panton-Valentine leukocidin level in Staphylococcus aureus LUG855 in CCY medium; format: functional, organism-based; method in brief: as §2
Staphylococcus aureus [16] = assay: Antibacterial activity against community acquired methicillin-resistant Staphylococcus aureus HT20020488 in Mueller-Hinton medium; format: functional; method in brief: as §1
Staphylococcus aureus [17] = assay: Antibacterial activity against community acquired methicillin-resistant Staphylococcus aureus HT20020488 in CCY medium; format: functional; method in brief: as §1
Staphylococcus aureus [18] = assay: Antibacterial activity against Staphylococcus aureus LUG855 in CCY media; format: functional; method in brief: as §1
Staphylococcus aureus [19] = assay: Increase in Panton-Valentine leukocidin level in community acquired methicillin-resistant Staphylococcus aureus HT20041010 in CYY medium; format: functional, organism-based; method in brief: as §2
Staphylococcus aureus [20] = assay: Increase in Panton-Valentine leukocidin level in Staphylococcus aureus LUG855 in CCY medium; format: functional, organism-based; method in brief: as §2
Staphylococcus aureus [21] = assay: Increase in Panton-Valentine leukocidin level in community acquired methicillin-resistant Staphylococcus aureus HT20040332 in CYY medium; format: functional, organism-based; method in brief: as §2
Staphylococcus aureus [22] = assay: Increase in Panton-Valentine leukocidin level in community acquired methicillin-resistant Staphylococcus aureus HT20010734 in CYY medium; format: functional, organism-based; method in brief: as §2
Staphylococcus aureus [23] = assay: Increase in Panton-Valentine leukocidin level in community acquired methicillin-resistant Staphylococcus aureus HT20030203 in CYY medium; format: functional, organism-based; method in brief: as §2

SMILES	MIC (Staphylococcus aureus [1])	Activity (Staphylococcus aureus [2])	MIC (Staphylococcus aureus [3])	MIC (Staphylococcus aureus [4])	Activity (Staphylococcus aureus [5])	MIC (Staphylococcus aureus [6])	MIC (Staphylococcus aureus [7])	Activity (Staphylococcus aureus [8])	Activity (Staphylococcus aureus [9])	MIC (Staphylococcus aureus [10])	MIC (Staphylococcus aureus [11])	MIC (Staphylococcus aureus [12])	Activity (Staphylococcus aureus [13])	MIC (Staphylococcus aureus [14])	Activity (Staphylococcus aureus [15])	MIC (Staphylococcus aureus [16])	MIC (Staphylococcus aureus [17])	MIC (Staphylococcus aureus [18])	other results
CCC[C@@H]1C[C@@H](C(=O)N[C@@H]([C@H]2O[C@H](SC)[C@H](O)[C@@H](O)[C@H]2O)[C@H](C)Cl)N(C)C1 [CLINDAMYCIN]	0.25 µg/mL (≈ 0.588 µM)	Dose-dependent effect	> 128 µg/mL	> 128 µg/mL	Dose-dependent effect	0.12 µg/mL (≈ 0.282 µM)	0.25 µg/mL (≈ 0.588 µM)	Dose-dependent effect	Dose-dependent effect	0.06 µg/mL (≈ 0.141 µM)	0.12 µg/mL (≈ 0.282 µM)	> 128 µg/mL	Dose-dependent effect	> 128 µg/mL	Dose-dependent effect	> 128 µg/mL	> 128 µg/mL	0.12 µg/mL (≈ 0.282 µM)	
CC(=O)O[C@H]1C[C@@]2(C)[C@@H](C[C@@H](O)[C@H]3[C@@]4(C)CC[C@@H](O)[C@@H](C)[C@@H]4CC[C@@]32C)/C1=C(\CCC=C(C)C)C(=O)O [FUSIDIC ACID]				> 128 µg/mL			0.06 µg/mL (≈ 0.116 µM)			< 0.03 µg/mL	0.12 µg/mL (≈ 0.232 µM)			128 µg/mL (≈ 248 µM)		4 µg/mL (≈ 7.74 µM)	4 µg/mL (≈ 7.74 µM)	< 0.03 µg/mL	
CC(=O)NC[C@H]1CN(c2ccc(N3CCOCC3)c(F)c2)C(=O)O1 [LINEZOLID]		Dose-dependent effect		1 µg/mL (≈ 2.96 µM)	Dose-dependent effect	0.5 µg/mL (≈ 1.48 µM)		Dose-dependent effect	Dose-dependent effect	1 µg/mL (≈ 2.96 µM)	1 µg/mL (≈ 2.96 µM)	1 µg/mL (≈ 2.96 µM)	Dose-dependent effect		Dose-dependent effect	0.5 µg/mL (≈ 1.48 µM)			
Cc1onc(-c2ccccc2)c1C(=O)N[C@@H]1C(=O)N2[C@@H]1SC(C)(C)[C@@H]2C(=O)O [OXACILLIN]	16 µg/mL (≈ 39.9 µM)		8 µg/mL (≈ 19.9 µM)	32 µg/mL (≈ 79.7 µM)		32 µg/mL (≈ 79.7 µM)	16 µg/mL (≈ 39.9 µM)			0.12 µg/mL (≈ 0.299 µM)	32 µg/mL (≈ 79.7 µM)	16 µg/mL (≈ 39.9 µM)		16 µg/mL (≈ 39.9 µM)		8 µg/mL (≈ 19.9 µM)	8 µg/mL (≈ 19.9 µM)	0.06 µg/mL (≈ 0.149 µM)	Activity (Staphylococcus aureus [19]): Active; Activity (Staphylococcus aureus [20]): Active; Activity (Staphylococcus aureus [21]): Active; Activity (Staphylococcus aureus [22]): Active; Activity (Staphylococcus aureus [23]): Active
